Experimental data published in ChEMBL document CHEMBL2424622, “Development of amino-pyrimidine inhibitors of c-Jun N-terminal kinase (JNK): kinase profiling guided optimization of a 1,2,3-benzotriazole lead” (Bioorg Med Chem Lett, 2013).

Columns and labels:
[1] = target: Fibroblast growth factor receptor 2 (Homo sapiens) (UniProt P21802); test: Competitive binding affinity to FGFR2 (unknown origin) at 10 uM in presence of ATP relative to control
In short: (§1)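 In vitro ATP-site competition binding assay, part of profiling against a diverse panel of 128 kinases. Each compound was tested at a single concentration of 10 µM. Kinome selectivity was summarized as S15 selectivity scores.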

[2] = target: Fibroblast growth factor receptor 1 (Homo sapiens) (UniProt P11362); test: Competitive binding affinity to FGFR1 (unknown origin) at 10 uM in presence of ATP relative to control; in short: as §1
[3] = target: Ephrin type-A receptor 7 (Homo sapiens) (UniProt Q15375); test: Competitive binding affinity to EPHA7 (unknown origin) at 10 uM in presence of ATP relative to control; in short: as §1
[4] = target: Death-associated protein kinase 2 (Homo sapiens, UniProt Q9UIK4); test: Competitive binding affinity to DAPK2 (unknown origin) at 10 uM in presence of ATP relative to control
In short: (§2)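 In vitro ATP-site competition binding assay across a diverse panel of 128 kinases, with each compound tested at a single concentration. Kinase binding is expressed relative to control.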

[5] = target: Dual specificity protein kinase CLK3 (Homo sapiens) (UniProt P49761); test: Competitive binding affinity to CLK3 (unknown origin) at 10 uM in presence of ATP relative to control
Sequence of Dual specificity protein kinase CLK3 (Homo sapiens) (P49761 whole entry, looked up): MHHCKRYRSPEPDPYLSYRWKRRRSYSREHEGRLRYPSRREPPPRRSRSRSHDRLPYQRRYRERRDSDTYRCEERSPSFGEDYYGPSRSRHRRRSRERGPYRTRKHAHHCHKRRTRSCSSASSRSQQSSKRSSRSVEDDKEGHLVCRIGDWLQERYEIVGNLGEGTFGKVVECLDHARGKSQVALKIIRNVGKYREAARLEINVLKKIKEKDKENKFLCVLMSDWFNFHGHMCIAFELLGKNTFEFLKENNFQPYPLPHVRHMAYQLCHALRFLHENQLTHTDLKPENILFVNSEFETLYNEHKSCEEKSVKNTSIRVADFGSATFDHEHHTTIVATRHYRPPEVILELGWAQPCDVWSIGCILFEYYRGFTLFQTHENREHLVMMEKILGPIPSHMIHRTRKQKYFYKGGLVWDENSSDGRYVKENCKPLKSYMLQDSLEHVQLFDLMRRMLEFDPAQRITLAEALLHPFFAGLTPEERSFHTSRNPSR

[6] = target: Dual specificity protein kinase CLK2 (Homo sapiens) (UniProt P49760); test: Competitive binding affinity to CLK2 (unknown origin) at 10 uM in presence of ATP relative to control; in short: as §2
Sequence of Dual specificity protein kinase CLK2 (Homo sapiens) (P49760 whole entry, looked up): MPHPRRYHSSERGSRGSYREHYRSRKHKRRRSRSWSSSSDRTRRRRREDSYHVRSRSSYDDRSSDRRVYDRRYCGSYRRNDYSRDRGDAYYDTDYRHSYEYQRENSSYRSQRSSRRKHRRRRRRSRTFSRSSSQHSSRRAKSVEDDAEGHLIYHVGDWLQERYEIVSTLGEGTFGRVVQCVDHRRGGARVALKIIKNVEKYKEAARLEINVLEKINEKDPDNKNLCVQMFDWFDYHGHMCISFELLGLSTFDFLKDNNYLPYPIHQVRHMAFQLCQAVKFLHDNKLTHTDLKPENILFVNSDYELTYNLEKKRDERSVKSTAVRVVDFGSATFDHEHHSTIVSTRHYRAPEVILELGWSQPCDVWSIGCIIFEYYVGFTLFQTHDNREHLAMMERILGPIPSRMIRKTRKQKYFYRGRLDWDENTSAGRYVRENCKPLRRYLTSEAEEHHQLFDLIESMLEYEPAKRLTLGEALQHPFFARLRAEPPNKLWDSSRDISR

[7] = target: Dual specificity protein kinase CLK1 (Homo sapiens) (UniProt P49759); test: Competitive binding affinity to CLK1 (unknown origin) at 10 uM in presence of ATP relative to control
Sequence of Dual specificity protein kinase CLK1 (Homo sapiens) (P49759 whole entry, looked up): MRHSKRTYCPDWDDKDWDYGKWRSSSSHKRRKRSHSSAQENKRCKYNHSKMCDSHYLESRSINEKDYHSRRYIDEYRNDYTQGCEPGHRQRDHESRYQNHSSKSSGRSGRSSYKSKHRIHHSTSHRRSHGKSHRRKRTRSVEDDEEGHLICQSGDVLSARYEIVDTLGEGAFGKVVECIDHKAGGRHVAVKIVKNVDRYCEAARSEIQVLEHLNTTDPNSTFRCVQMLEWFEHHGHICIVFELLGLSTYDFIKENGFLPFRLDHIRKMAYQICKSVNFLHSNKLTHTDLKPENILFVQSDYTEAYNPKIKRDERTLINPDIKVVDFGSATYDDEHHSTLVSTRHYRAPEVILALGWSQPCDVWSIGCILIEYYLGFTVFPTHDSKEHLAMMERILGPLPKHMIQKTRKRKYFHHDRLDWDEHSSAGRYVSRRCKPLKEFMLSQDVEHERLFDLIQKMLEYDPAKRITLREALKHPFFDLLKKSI

[8] = target: Calcium/calmodulin-dependent protein kinase type II subunit gamma (Homo sapiens) (UniProt Q13555); test: Competitive binding affinity to CAMK2G (unknown origin) at 10 uM in presence of ATP relative to control
[9] = target: T1, Cytoplasmic tyrosine-protein kinase BMX (Homo sapiens) (UniProt P51813); test: Competitive binding affinity to BMX (unknown origin) at 10 uM in presence of ATP relative to control
T1 sequence (whole entry): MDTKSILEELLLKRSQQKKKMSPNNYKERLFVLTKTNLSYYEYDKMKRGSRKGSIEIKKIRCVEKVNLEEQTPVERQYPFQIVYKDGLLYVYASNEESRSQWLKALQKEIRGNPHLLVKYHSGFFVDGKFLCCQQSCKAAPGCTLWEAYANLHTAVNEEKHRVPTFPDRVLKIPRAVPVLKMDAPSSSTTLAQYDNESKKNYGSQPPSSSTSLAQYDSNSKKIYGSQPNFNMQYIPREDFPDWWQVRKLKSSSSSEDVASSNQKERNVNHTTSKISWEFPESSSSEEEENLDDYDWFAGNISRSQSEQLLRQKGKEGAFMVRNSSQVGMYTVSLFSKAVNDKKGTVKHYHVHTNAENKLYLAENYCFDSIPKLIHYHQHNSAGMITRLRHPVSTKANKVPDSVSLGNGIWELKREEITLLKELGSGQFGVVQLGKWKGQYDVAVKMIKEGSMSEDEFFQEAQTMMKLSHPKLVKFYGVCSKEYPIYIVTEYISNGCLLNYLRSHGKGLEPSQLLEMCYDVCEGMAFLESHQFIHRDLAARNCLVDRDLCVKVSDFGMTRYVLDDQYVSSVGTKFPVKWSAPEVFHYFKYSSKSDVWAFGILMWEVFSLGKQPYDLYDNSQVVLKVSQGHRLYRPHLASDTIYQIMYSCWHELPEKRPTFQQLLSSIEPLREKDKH

[10] = target: Tyrosine-protein kinase ABL2 (Homo sapiens) (UniProt P42684); test: Competitive binding affinity to ABL2 (unknown origin) at 10 uM in presence of ATP relative to control
Sequence of Tyrosine-protein kinase ABL2 (Homo sapiens) (P42684 whole entry): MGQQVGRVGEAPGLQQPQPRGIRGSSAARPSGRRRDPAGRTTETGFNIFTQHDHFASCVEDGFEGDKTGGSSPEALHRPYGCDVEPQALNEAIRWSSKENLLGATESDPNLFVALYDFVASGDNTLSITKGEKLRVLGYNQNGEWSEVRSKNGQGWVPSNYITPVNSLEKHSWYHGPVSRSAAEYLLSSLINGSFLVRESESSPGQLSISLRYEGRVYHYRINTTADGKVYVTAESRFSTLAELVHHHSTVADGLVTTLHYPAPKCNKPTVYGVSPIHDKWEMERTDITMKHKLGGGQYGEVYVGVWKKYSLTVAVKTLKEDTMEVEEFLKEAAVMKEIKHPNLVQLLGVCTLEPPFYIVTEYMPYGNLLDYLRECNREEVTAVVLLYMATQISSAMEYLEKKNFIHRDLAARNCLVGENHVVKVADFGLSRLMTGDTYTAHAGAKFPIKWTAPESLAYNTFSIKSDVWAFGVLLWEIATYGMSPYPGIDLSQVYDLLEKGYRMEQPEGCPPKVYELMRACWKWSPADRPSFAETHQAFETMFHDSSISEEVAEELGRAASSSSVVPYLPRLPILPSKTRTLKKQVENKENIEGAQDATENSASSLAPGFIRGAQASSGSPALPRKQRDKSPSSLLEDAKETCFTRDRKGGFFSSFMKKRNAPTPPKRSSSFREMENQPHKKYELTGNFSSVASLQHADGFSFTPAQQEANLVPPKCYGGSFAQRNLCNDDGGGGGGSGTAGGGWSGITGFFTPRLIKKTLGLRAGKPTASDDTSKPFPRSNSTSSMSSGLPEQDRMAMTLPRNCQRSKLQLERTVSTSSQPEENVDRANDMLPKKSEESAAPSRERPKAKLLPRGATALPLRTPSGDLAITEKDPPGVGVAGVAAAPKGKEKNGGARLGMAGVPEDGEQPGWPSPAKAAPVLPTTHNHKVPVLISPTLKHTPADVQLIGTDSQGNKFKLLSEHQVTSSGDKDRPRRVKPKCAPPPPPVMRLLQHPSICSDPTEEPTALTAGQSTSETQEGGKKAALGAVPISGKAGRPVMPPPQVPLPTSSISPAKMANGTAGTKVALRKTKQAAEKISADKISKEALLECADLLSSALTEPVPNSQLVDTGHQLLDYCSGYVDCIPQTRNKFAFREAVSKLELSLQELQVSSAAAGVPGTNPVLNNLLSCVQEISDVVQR

[11] = target: TRAF2 and NCK-interacting protein kinase (Homo sapiens) (UniProt Q9UKE5); test: Competitive binding affinity to TNIK (unknown origin) at 10 uM in presence of ATP relative to control
Sequence of TRAF2 and NCK-interacting protein kinase (Homo sapiens) (Q9UKE5 whole entry, looked up): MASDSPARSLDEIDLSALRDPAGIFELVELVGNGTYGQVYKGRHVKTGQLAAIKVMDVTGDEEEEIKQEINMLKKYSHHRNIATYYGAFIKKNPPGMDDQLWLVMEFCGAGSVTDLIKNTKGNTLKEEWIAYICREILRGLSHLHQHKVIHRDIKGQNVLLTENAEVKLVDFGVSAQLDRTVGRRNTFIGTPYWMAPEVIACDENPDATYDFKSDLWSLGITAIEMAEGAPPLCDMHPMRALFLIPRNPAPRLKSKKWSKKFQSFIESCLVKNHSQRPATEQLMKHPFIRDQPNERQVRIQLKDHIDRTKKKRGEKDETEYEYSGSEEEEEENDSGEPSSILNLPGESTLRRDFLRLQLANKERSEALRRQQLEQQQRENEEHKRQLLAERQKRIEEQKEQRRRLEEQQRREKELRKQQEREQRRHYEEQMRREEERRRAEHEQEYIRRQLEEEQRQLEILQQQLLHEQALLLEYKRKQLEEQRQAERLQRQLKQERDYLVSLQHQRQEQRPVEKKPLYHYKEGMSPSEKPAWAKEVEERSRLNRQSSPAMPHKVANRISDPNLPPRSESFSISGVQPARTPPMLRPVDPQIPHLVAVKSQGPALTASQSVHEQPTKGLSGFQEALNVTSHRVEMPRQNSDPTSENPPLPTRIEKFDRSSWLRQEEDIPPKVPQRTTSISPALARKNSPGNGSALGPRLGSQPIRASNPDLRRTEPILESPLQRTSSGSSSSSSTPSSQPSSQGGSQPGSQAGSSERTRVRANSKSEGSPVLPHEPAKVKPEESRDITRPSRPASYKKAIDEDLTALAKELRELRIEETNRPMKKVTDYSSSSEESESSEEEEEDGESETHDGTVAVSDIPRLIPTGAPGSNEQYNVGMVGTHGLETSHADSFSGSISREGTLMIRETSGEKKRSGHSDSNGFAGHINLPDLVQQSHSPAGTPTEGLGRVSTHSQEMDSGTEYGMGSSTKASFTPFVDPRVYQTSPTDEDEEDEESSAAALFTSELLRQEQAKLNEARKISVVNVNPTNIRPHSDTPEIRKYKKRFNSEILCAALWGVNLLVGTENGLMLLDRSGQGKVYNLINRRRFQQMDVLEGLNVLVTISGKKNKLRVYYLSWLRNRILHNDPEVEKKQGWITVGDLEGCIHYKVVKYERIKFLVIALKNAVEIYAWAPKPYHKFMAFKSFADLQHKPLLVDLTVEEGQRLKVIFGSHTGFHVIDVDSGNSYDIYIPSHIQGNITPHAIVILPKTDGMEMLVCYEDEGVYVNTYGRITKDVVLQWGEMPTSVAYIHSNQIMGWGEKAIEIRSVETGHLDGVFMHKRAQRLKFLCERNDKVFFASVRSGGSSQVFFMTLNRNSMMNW
In short: (§3)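 In vitro ATP-site competition binding assay across a diverse panel of 128 kinases, with compound tested at a single concentration. Kinase selectivity scores (S15) were calculated from the panel profiles.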

[12] = target: Tyrosine-protein kinase SYK (Homo sapiens) (UniProt P43405); test: Competitive binding affinity to SYK (unknown origin) at 10 uM in presence of ATP relative to control; in short: as §3
[13] = target: Mitogen-activated protein kinase 8 (Homo sapiens, UniProt P45983)
[14] = target: T2, Phosphorylase b kinase gamma catalytic chain, liver/testis isoform (Homo sapiens) (UniProt P15735); test: Competitive binding affinity to PHKG2 (unknown origin) at 10 uM in presence of ATP relative to control; in short: as §3
T2 sequence (whole entry): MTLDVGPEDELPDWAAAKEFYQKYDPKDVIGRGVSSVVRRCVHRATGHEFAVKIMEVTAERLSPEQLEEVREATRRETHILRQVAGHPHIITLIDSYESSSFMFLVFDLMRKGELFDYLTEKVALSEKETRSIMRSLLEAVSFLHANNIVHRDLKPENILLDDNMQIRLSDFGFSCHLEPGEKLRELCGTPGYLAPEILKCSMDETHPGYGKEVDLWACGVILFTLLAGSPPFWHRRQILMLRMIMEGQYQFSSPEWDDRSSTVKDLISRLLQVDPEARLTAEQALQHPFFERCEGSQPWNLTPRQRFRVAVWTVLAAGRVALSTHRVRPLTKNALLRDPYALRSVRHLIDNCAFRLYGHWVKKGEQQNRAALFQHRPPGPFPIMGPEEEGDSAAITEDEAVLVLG

[15] = target: Platelet-derived growth factor receptor beta (Homo sapiens, UniProt P09619); test: Competitive binding affinity to PDGFRB (unknown origin) at 10 uM in presence of ATP relative to control; in short: as §2
[16] = target: Platelet-derived growth factor receptor alpha (Homo sapiens) (UniProt P16234); test: Competitive binding affinity to PDGFRA (unknown origin) at 10 uM in presence of ATP relative to control; in short: as §3
Sequence of Platelet-derived growth factor receptor alpha (Homo sapiens) (P16234 whole entry): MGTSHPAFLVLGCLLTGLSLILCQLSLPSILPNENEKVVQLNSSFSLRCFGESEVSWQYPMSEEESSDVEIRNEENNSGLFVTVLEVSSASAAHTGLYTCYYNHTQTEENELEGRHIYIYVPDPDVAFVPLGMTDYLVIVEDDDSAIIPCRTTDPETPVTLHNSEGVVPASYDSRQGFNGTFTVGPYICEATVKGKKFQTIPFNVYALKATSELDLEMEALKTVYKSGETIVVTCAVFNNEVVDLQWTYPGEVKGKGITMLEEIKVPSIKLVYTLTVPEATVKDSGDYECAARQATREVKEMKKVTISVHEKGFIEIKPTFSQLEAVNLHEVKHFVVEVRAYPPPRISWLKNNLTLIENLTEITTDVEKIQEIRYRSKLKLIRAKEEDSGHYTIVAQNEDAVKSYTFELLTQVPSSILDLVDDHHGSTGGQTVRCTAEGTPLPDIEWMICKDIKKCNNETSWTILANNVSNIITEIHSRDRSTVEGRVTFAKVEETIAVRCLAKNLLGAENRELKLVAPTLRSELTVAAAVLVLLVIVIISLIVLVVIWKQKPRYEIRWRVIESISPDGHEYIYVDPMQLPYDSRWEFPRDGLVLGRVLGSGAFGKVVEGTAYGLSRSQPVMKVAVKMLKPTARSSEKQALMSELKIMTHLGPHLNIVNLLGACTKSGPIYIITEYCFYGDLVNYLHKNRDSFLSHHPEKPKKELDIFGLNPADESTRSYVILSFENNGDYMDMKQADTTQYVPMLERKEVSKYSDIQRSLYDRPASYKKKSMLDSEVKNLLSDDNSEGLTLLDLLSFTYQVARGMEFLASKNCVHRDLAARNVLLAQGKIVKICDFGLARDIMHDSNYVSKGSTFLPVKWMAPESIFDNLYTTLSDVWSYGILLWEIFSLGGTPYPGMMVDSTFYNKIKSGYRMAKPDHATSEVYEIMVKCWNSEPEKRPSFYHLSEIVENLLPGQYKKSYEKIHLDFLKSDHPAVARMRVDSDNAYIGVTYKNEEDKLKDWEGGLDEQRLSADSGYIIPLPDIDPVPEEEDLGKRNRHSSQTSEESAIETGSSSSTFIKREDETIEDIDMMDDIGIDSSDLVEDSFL

[17] = target: Mitogen-activated protein kinase 11 (Homo sapiens, UniProt Q15759); test: Competitive binding affinity to p38-beta (unknown origin) at 10 uM in presence of ATP relative to control; in short: as §3
[18] = target: Tyrosine-protein kinase JAK2 (Homo sapiens) (UniProt O60674); test: Competitive binding affinity to JAK2 kinase domain 2 (unknown origin) at 10 uM in presence of ATP relative to control; in short: as §1

Structure (SMILES) | inhibition [1] | inhibition [2] | inhibition [3] | inhibition [5] | inhibition [6] | inhibition [7] | inhibition [8] | inhibition [9] | inhibition [10] | inhibition [11] | inhibition [12] | IC50 [13] | inhibition [14] | inhibition [15] | inhibition [16] | inhibition [17] | inhibition [18] | inhibition [4]
O[C@H]1CC[C@H](Nc2nccc(-c3n[nH]c4ccccc34)n2)CC1 | < 50% | 80% | 95% | 94% | 95% | 100% | 88% | < 50% | < 50% | 99% | 69% | 250 nM | 90% | 98% | 98% | < 50% | 96% | 94%
N[C@H]1CC[C@H](Nc2nccc(-n3nnc4ccccc43)n2)CC1 | < 50% | < 50% | < 50% | 94% | 100% | 100% | < 50% | < 50% | 89% | 92% | < 50% | 74 nM | 100% | 95% | < 50% | < 50% | < 50% | 94%
O[C@H]1CC[C@H](Nc2nccc(-n3nnc4ccccc43)n2)CC1 | < 50% | < 50% | < 50% | 82% | 99% | 95% | 69% | < 50% | < 50% | < 50% | < 50% | 29 nM | 83% | 91% | < 50% | < 50% | 72% | 96%

More lines, main results first:

inhibition [1] | inhibition [2] | inhibition [3] | inhibition [5] | inhibition [6] | inhibition [7] | inhibition [8] | inhibition [9] | inhibition [10] | inhibition [11] | inhibition [12] | IC50 [13] | inhibition [14] | inhibition [15] | inhibition [16] | inhibition [17] | inhibition [18] | Structure (SMILES) | inhibition [4]
< 50% | < 50% | < 50% | < 50% | 97% | 91% | 67% | < 50% | < 50% | < 50% | < 50% | 65 nM | < 50% | 67% | < 50% | < 50% | < 50% | O[C@H]1CC[C@H](Nc2nccc(-n3ccc4ccccc43)n2)CC1 | < 50%
< 50% | < 50% | < 50% | < 50% | 94% | 87% | < 50% | < 50% | < 50% | < 50% | < 50% | 63 nM | < 50% | 70% | < 50% | < 50% | < 50% | O=C([C@H]1CC[C@H](Nc2nccc(-n3nnc4ccccc43)n2)CC1)N1CCOCC1 | < 50%
< 50% | < 50% | < 50% | < 50% | 99% | 93% | 80% | < 50% | < 50% | 79% | < 50% | 55 nM | < 50% | 90% | 72% | < 50% | < 50% | O[C@H]1CC[C@H](Nc2nccc(-n3ncc4ccccc43)n2)CC1 | < 50%
– | – | – | – | – | – | – | – | – | – | – | 16 nM | – | > 85% | – | > 85% | – | CS(=O)(=O)CCCOc1cccc2c1ccn2-c1ccnc(N[C@H]2CC[C@H](C(=O)N3CCC(O)CC3)CC2)n1 | > 85%
